Screening results: PubChem BioAssay, several laboratories
MC4R antagonist = antagonists of human melanocortin 4 receptor (MC4R); MC4R-expressing cells, MTII-stimulated cAMP, LANCE TR-FRET; inhibition, % at 6.5 µM; actives 0.48% (n = 360,000); AID 540295;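 active = inhibition above its plate's cutoff, the mean of tested wells on that plate plus 3 SD, cut at about 29% in these data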;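 also: 0% = Melanotan II alone and 100% = Melanotan II plus saturating MCL0020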
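System – human MC4R-expressing U2OS cells · Also added – Melanotan II · Dosing – one concentration, 6.5 µM nominal · Timing – 30-min compound, 1-h challenge, 1-h detection, room temperature · Measured by – Eu-cAMP/anti-cAMP TR-FRET, emission 671 nm · Replicates – singlicate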
MC4R ag barr = agonists of human melanocortin 4 receptor (MC4R) beta-arrestin; P32245; U2OS MC4R beta-arrestin complementation, luminescence; percent of melanotan II response, DMSO zero; actives 0.98% (n = 360,000); activation, % at 8.9 µM;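 active = activation above a per-plate cutoff, the mean activation of sample wells on that plate plus 3 SD, cut at about 8% in these data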
NR2E3 ag-1 = agonists of human NR2E3 nuclear receptor; Q9Y5X4; CHO-S Gal4-NCOR/VP16-NR2E3 two-hybrid, luciferase; inhibition of corepressor binding, % at 3.98 µM; actives 0.35% (n = 360,000);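 active = inhibition above the mean of all tested compounds plus 3 SD, cut at about 70% in these data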;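 also: 0% = DMSO with NR2E3 transfected cells and 100% = cells lacking NR2E3 construct; higher means lower luciferase signal from less NR2E3 corepressor binding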
Target sequence (Q9Y5X4 whole entry, looked up, the tested form may be a part): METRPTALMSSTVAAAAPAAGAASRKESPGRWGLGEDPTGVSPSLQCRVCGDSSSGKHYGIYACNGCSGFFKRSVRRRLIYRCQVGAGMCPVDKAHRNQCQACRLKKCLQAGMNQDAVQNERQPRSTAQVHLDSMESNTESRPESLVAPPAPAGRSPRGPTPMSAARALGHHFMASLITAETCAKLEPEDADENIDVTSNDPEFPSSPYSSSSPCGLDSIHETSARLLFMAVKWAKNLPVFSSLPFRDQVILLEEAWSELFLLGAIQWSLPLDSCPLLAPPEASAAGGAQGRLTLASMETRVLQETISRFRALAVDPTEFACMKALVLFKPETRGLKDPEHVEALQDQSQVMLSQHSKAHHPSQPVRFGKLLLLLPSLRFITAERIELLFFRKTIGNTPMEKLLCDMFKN
Rev-erbA mod = modulates human Rev-erb alpha binding to DNA. P20393. Rev-erbα–FITC-DNA binding, fluorescence polarization, 90 min. activity, % at 10 µM. actives 0.79% (n = 370,000);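 active = activity above about 14%, limit read from the data; passing the limit was not always enough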;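 also: 0% = DMSO wells with 35 nM protein and 100% = DMSO wells with 750 nM protein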
NR2E3 ag-2 = activates human photoreceptor nuclear receptor NR2E3 | actives 0.12% (n = 320,000) | inhibition of corepressor binding, % at 4.78 µM | GST-NR2E3/biotin-RetCOR TR-FRET, 1536-well | Q9Y5X4;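 active = percent inhibition above the cutoff of mean plus 3 SD of all tested compounds, set per screening campaign, cut at about 20% in these data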;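 also: 0% = DMSO wells and 100% = biotin wells as full block of FRET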
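system = GST-tagged NR2E3 plus biotinylated RetCOR corepressor | input = 1.35 nM GST-NR2E3 | also added = 7 nM biotin-RetCOR | schedule = 5 h incubation at 4 °C | measured by = TR-FRET with europium anti-GST and streptavidin-D2, 340 nm excitation | read-out = percent loss of FRET ratio relative to control wells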
PG9 Ab binder = PG9 antibody binding by small molecule | TR-FRET gp120-PG9 antibody binding | inhibition, % at 6.7 µM | actives 0.43% (n = 360,000) | AID 624416; in the data active = inhibition above about 8.5%
NR2E3 ag conf = NR2E3 agonism confirmed in two-hybrid assay. CHO-S mammalian two-hybrid NR2E3-NCOR, luciferase luminescence. shares compounds with NR2E3 ag-1. actives 51% (n = 2,300). inhibition, % at 3.98 µM;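 active = average inhibition above a cutoff equal to the mean inhibition of all tested compounds plus one SD, cut at about 70% in these data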;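 also: 0% = DMSO in NR2E3 cells and 100% = DMSO in cells lacking NR2E3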
VP16 counter = reduces GAL4-VP16 reporter signal in NR2E3 counterscreen | inhibition, % at 3.98 µM | CHO-S GAL4-VP16 luciferase reporter, luminescence | AID 624379 | actives 29% (n = 2,300) | shares compounds with NR2E3 ag-1;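 active = mean inhibition above a cutoff equal to the average over all tested compounds plus one standard deviation, cut at about 70% in these data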;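 also: luciferase from a UAS reporter driven by GAL4-VP16 transactivation; 0% = DMSO with VP16-transfected cells and 100% = DMSO with cells lacking VP16; higher means less reporter light so more repression of VP16 activity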
* marks the source's active call; other numbers are inactive results; . = no result shown. Shown are actives, neighbours in structure and some others; about 2.7% of the full set was active somewhere.

SMILES	MC4R antagonist	MC4R ag barr	NR2E3 ag-1	Rev-erbA mod	NR2E3 ag-2	PG9 Ab binder	NR2E3 ag conf	VP16 counter
CCN1C(=O)C(=Cc2ccc(N3CCOCC3)o2)C(=O)N(CC)C1=S	5	-3	-23	10	0	-3	.	.
COC(=O)C1=C(c2ccc(F)cc2F)C[C@@H]2CC[C@H]1N2C(=O)NCCO	11	-2	-21	-2	0	0	.	.
COc1cc2cc(C(=O)N3CC(COS(C)(=O)=O)c4ccc(O)cc43)[nH]c2c(OC)c1OC (stereo not drawn)	-29	4	73*	.	.	.	100*	94*
O=C1C(=O)c2cccc3cccc1c23	-2	-2	2	-4	0	0	.	.
O=C1NC(=O)N(c2ccc3c(c2)OCO3)C(=O)/C1=C/c1ccc(N2CCCC2)o1	-22	0	-10	7	0	-3	.	.
CC1CCC/C=C/C2CC(O)CC2C(O)/C=C/C(=O)O1 (stereo not drawn)	10	-2	83*	-2	2	1	99*	56
COC1CC2C=C(C)C=CC=CC(=O)NC(c3ccccc3)CC=CCCC(O)CC(=O)C2=C1O (stereo not drawn)	.	.	103*	-2	.	-2	99*	95*
O=[N+]([O-])c1ccc(N(CCO)CCO)c2c1no[n+]2[O-]	7	-5	76*	5	.	-5	54	44
c1ccc2c(NC3=NCCS3)cccc2c1	12	-2	8	5	4	-2	.	.
NC(Cc1ccc(Cl)cc1)c1csc(Nc2ncccn2)n1 (stereo not drawn)	0	1	58	5	.	0	51	28
COP(=O)(OC)C(NC(C)=O)C(Cl)(Cl)Cl (stereo not drawn)	-4	1	2	0	1	-3	.	.
CCOC(=O)c1cccc(C2=C(CNC(=O)c3ocnc3C)[C@H]3CC[C@@H](C2)N3Cc2ccccc2)c1	16	0	9	-2	.	-3	.	.
CCOC(=O)[C@]12Cc3cc(Cl)ccc3[C@H]1N(C1CCCCC1)C(=O)c1cc(OC)ccc12	.	.	100*	1	.	1	99*	78*
CC(C)(O)/C=C/C(=O)C(C)(O)C1C(O)CC2(C)C3CC=C4C(C=C(O)C(=O)C4(C)C)C3(C)C(=O)CC12C (stereo not drawn)	-11	-3	79*	1	.	1	47	57
Nc1ccc(CC(N)c2csc(Nc3ncccn3)n2)cc1 (stereo not drawn)	9	0	-33	0	.	0	.	.
COc1ccc2c(c1)C(NC(C)=O)CCc1cc(OC)c(OC)c(OC)c1-2 (stereo not drawn)	-21	-2	44	-8	.	0	.	.
Oc1c(Cl)cccc1Cc1cc(Cl)cc(Cl)c1O	3	2	98*	-6	.	-3	100*	93*
O=C(c1cccs1)c1cn(Cc2ccccc2Cl)c2ccccc12	3	3	3	8	7	-3	.	.
C[C@H]1[C@@H](OS(=O)(=O)O)C[C@@H]2C[C@H]([C@@H](O)c3cc(=O)[nH]c(=O)[nH]3)NC3=NC[C@H]1N32	7	0	101*	.	.	.	99*	82*
COc1ccc(CC2C(=O)NC(C)C(=O)N(C)C3C(=O)N(C)C(Cc4ccc(O)c(c4)Oc4ccc(cc4)C3O)C(=O)NC(C)C(=O)NC(C)C(=O)N2C)cc1 (stereo not drawn)	0	-3	102*	0	.	1	100*	100*
CC(N)C(=O)NC1C2C(=C(O)CC(O)C2O)C(=O)OC1(C)C(Cl)Cl (stereo not drawn)	6	-1	98*	-2	.	-2	96*	92*
CN(Cc1cccc(-c2ccncc2)c1)C(=O)Oc1ccccc1Cc1ccccc1	.	.	81*	.	.	.	80*	79*
O=C1NC(=O)C(=Cc2ccc(N3CCOCC3)cc2)C(=O)N1	17	0	0	-3	0	0	.	.
O=C(c1ccc2c(c1)N(Cc1ccccc1)CCS2)N1CCC2(CC1)OCCO2	7	-2	21	2	1	0	.	.
CCC1CN2CCc3cc(OC)c(OC)cc3C2CC1CC1NCCc2c1[nH]c1ccc(O)cc21 (stereo not drawn)	-10	-3	102*	5	.	-1	99*	99*
SMILES	MC4R antagonist	MC4R ag barr	NR2E3 ag-1	Rev-erbA mod	NR2E3 ag-2	PG9 Ab binder	NR2E3 ag conf	VP16 counter
CN(C)CCN=Cc1c(O)n(C2CCCCCC2)c(=O)[nH]c1=O	6	0	-34	-7	-1	-2	.	.
NC(Cc1ccc(F)cc1)c1csc(Nc2ncccn2)n1 (stereo not drawn)	-1	-3	50	-6	.	0	22	-7
Oc1c(Br)c(Br)c(Br)c(Br)c1Br	5	2	101*	.	1	.	99*	88*
COc1ccc2c(c1)CC1(CN2C)C(=O)NC(=O)N(c2ccc(C)cc2)C1=O (stereo not drawn)	13	-1	2	-2	1	-2	.	.
CC1(C)CC(N(CCc2ccccc2)Cc2ccccc2)CCO1 (stereo not drawn)	4	0	-13	11	-2	0	.	.
Cc1cc(OC(=O)c2ccco2)c2c3c(c(=O)oc2c1)CCCC3	6	-1	93*	1	3	-1	69	43
CN(C)C(=O)Oc1ccc(Cl)c2ccccc12	1	0	-11	6	0	2	.	.
CN(Cc1cccc(-c2ccncc2)c1)C(=O)Oc1ccccc1Cl	.	.	88*	.	.	.	73*	77*
CCN1/C(=C/C=C/C2=[N+](CC)c3ccccc3C2(C)C)C(C)(C)c2ccccc21	-16	-3	104*	-34	.	4	98*	94*
Cn1c(O)c(N=Nc2ccc(S(=O)(=O)N3CCOCC3)cc2)c(=O)n(C)c1=O	-12	-4	-11	4	-2	-1	.	.
Cn1cc(C(=O)OCC(=O)Nc2ccccc2)c2ccccc21	-3	-2	-45	2	2	1	.	.
Cc1nc2cc(OC(=O)N(C)Cc3cccc(-c4ccncc4)c3)ccc2s1	.	.	67	.	.	.	62	54
c1ccc(-c2ccc(CN3Cc4ccccc4-n4nncc4C3)cc2)cc1	15	0	59	-4	.	-1	83*	60
C[C@H]1CCC[C@@H](O)CCC/C=C/c2cc(O)cc(O)c2C(=O)O1	-37	-1	25	-3	3	-1	.	.
CC1CC(C)(O)CC(C(O)CC2CC(=O)NC(=O)C2)C1=O (stereo not drawn)	-4	-1	100*	5	.	-1	100*	99*
[O-]c1ccccc1-[n+]1c(-c2ccccc2)cc(-c2ccccc2)cc1-c1ccccc1	17	-1	-32	0	0	0	.	.
